From ChEMBL document CHEMBL1122158, “Agents with potential specificity against melanotic melanoma” (1982)
pEC50: −log10 of the molar value.

What was measured:
B16 [1] = assay: In vivo antitumor activity against B-16 Melanoma after intraperitoneal tumor implantation and then intraperitoneal administration of 100 mg/kg of dose; format: functional, Mus musculus
Procedure, shortened: (§1)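 B-16 melanoma was implanted intraperitoneally and dosed per NCI protocols. Intraperitoneal treatment began 24 h after implant and was given once daily on days 1-9. Activity was expressed as % T/C, with T/C ≥ 125% taken as statistically significant.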

A2 (Mus musculus) = assay: In vitro effective dose that causes 50% inhibition of growth of A2 cell line - amelanotic melanoma; conditions: read-out: ED50 (the source's name)
KB = assay: In vitro effective dose that causes 50% inhibition of growth of KB cell line - human epidermoid carcinoma of the nasopharynx; format: functional; conditions: read-out: ED50 (the source's name)
B16 [2] = assay: In vivo antitumor activity against B-16 Melanoma after intraperitoneal tumor implantation and then intraperitoneal administration of 75 mg/kg of dose; format: functional, Mus musculus; procedure, shortened: as §1
B16 [3] = assay: In vivo antitumor activity against B-16 Melanoma after intraperitoneal tumor implantation and then intraperitoneal administration of 150 mg/kg of dose; format: functional, Mus musculus; procedure, shortened: as §1
PS = assay: In vitro effective dose that causes 50% inhibition of growth of PS cell line - P388 lymphocytic leukemia; conditions: Mus musculus, read-out: ED50 (the source's name)
M2R = assay: In vitro effective dose that causes 50% inhibition of growth of M2R cell line - amelanotic melanoma; format: functional; conditions: Mus musculus, in the assay text read “melanotic melanoma” for “amelanotic melanoma”, read-out: ED50 (the source's name)
Procedure, shortened: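 1 × 10^4 cells seeded in a 1:1 DMEM/Ham's F-12 medium with 1.2 g/L NaHCO3, 15 mM HEPES and 10% fetal bovine serum, at 37 °C in 5% CO2. After 24 h, the medium was replaced with fresh medium holding the test agent at various concentrations. Growth was followed for at least 3 more days by trypsinizing and Coulter counting. Net cell increase was expressed as % of control when controls had grown 8-fold.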

For NC(CNc1ccc(O)cc1)C(=O)O (stereo unspecified), the T/C (B16 [1]) was 103%, the pEC50 (A2 (Mus musculus)) was 4.27 and the pEC50 (KB) was 3.85. The T/C (B16 [2]) was 111%, the T/C (B16 [3]) was 101% and the pEC50 (PS) was 4.49. It also gave a pEC50 (M2R) of 4.62.
For NC(CCCNc1cccc(O)c1)C(=O)O (stereo unspecified), the T/C (B16 [1]) was 87%, the pEC50 (A2 (Mus musculus)) was less than 4.00 and the pEC50 (KB) was 3.52. For the same compound, the T/C (B16 [2]) was 104%, the T/C (B16 [3]) was 82% and the pEC50 (PS) was 3.52. It also gave a pEC50 (M2R) of less than 4.00.
NC(CCCNc1ccc(O)cc1)C(=O)O (stereo unspecified) was tested, and the T/C (B16 [1]) was 98%, the pEC50 (A2 (Mus musculus)) was 4.66 and the pEC50 (KB) was 3.92. The T/C (B16 [2]) was 122%, the T/C (B16 [3]) was 106% and the pEC50 (PS) was 5.02. For the same compound, the pEC50 (M2R) was 4.89.
